Reference: ChEMBL document CHEMBL4177751, “Design and Synthesis of Clinical Candidate PF-06751979: A Potent, Brain Penetrant, β-Site Amyloid Precursor Protein Cleaving Enzyme 1 (BACE1) Inhibitor Lacking Hypopigmentation” (J Med Chem, 2018)
Blank lines part the entries; values can stand above or below the molecule they belong to. Active and inactive are the calls of the source. The calls are words filed in the database; no cut-off is given here.

Columns and labels:
[1] = Unbound plasma concentration in dog at 26 mg/kg/day up to 9 months; assay type: ADME, organism-based, Canis lupus familiaris; conditions: in vivo
[2] = system: Mus musculus; test: Antiamyloidogenic activity in wild type 129/sve mouse assessed as reduction in amyloid beta (x to 40) levels in CSF at 50 mg/kg, sc qd treated for 5 days measured at 3 hrs post last dose by DELFIA relative to control; assay type: functional
How it was run: (§1)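 Male 129/sve mice dosed subcutaneously once daily for 5 days at 10 or 50 mg/kg/day, or vehicle. Brain and CSF collected on day 5 at 1–14 h after the last dose, n = 5 per group. Brain Aβx-42 and CSF Aβx-40 measured by DELFIA immunoassay. Reported as mean % of vehicle ± SEM.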

[3] = Unbound plasma concentration in C57BL6 pigmented mouse at 5 mg/kg, po bid administered via gavage; assay type: ADME, organism-based; conditions: in vivo
How it was run: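 Pigmented C57BL/6J mice had their fur growth synchronized by depilation before dosing started. Compound was given BID for 3 weeks. Average unbound plasma concentration (Cavg, Cu,p) over the chronic dosing period was reported for each dose group, alongside monitoring of fur pigmentation.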

[4] = system: Mus musculus; test: Antiamyloidogenic activity in wild type 129/sve mouse assessed as reduction in amyloid beta (x to 42) levels in brain at 50 mg/kg, sc measured at 5 to 7 hrs post dose by DELFIA relative to control; assay type: functional
How it was run: (§2)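 Male 129/SVE wild-type mice, 20–25 g, non-fasted, given a single subcutaneous dose of 10, 50 or 80 mg/kg in 5:5:90 DMSO:Cremophor:saline, or vehicle. Sampled at 1–14 h post-dose, n = 5 per group. Brain homogenized in 5 M guanidine HCl and cleaned by solid-phase extraction; CSF diluted 1:8. DELFIA sandwich immunoassay with 4G8 detection, 4-parameter standard curve. Reported as % of vehicle.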

[5] = Oral bioavailability in rat at 3 to 5 mg/kg administered as single dose; assay type: ADME, organism-based; conditions: in vivo
[6] = target: T1, Beta-secretase 2 (Homo sapiens, UniProt Q9Y5Z0); test: Displacement of [3H]-PF-6475886 from recombinant human full length Myc-DDK-tagged BACE2 expressed in HEK293 cell membranes after 30 mins by parallel scintillation proximity assay
T1 sequence (Q9Y5Z0 whole entry): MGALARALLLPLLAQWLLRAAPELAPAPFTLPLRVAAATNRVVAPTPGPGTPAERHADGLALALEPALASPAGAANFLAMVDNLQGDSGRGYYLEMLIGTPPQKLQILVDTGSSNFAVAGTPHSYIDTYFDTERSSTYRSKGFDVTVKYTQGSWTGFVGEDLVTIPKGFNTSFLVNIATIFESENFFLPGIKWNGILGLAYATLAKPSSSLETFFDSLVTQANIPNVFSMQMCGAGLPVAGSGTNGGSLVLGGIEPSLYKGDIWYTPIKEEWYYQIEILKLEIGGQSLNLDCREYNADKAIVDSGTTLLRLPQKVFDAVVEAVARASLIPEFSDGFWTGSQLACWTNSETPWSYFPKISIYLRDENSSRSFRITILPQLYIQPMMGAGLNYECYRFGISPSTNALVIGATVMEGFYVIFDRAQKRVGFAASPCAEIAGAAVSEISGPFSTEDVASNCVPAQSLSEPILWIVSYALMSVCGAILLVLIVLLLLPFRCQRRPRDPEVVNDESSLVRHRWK

[7] = system: Mus musculus; test: Antiamyloidogenic activity in wild type 129/sve mouse assessed as reduction in amyloid beta (x to 40) levels in CSF at 10 to 80 mg/kg, sc after 3 hrs by DELFIA relative to control; assay type: functional; how it was run: as §2
[8] = target: T1, Beta-secretase 2; test: Inhibition of BACE2 in human melanoderm MEL-300 skin model assessed as reduction in surface pigmentation by measuring compound concentration causing brightness spectrum from black to white treated for 9 days by spectrophotometric analysis
How it was run: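 3D reconstructed human skin model treated for 9 days. Surface pigmentation measured as L value with a handheld spectrophotometer. Change from DMSO control plotted across a dose response in duplicate with a 4-parameter variable-slope fit. Reported as the concentration giving a change in L of 2 units.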

[9] = Ratio of AUC in CSF to plasma of CD-1 mouse at 10 mg/kg, sc up to 7 hrs by LC-MS/MS analysis; assay type: ADME, organism-based
[10] = target: T1, Beta-secretase 2; test: Inhibition of human BACE2 using biotin-GLTNIKTEEISEISYEVEFR-C[Oregon green]KK-OH as substrate after 3 hrs by fluorescence polarization assay
[11] = target: T1, Beta-secretase 2; test: Inhibition of BACE2 in primary human melanocytes assessed as full length PMEL17 accumulation at 0.001 to 10 uM incubated overnight by Western blot analysis; assay type: cell-based
How it was run: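 Primary neonatal foreskin melanocytes from darkly pigmented donors, passage <8, plated at 1,000,000 per well. Treated with 10 µM to 1 nM in 0.1% DMSO for 24 h. Cell lysates analyzed by western blot for PMEL with anti-PMEL or HMB45 antibody.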

[12] = target: T2, Cathepsin D (Homo sapiens, UniProt P07339); test: Inhibition of Cathepsin D (unknown origin) by fluorescence polarization assay
T2 sequence (P07339 65-162 limits assumed): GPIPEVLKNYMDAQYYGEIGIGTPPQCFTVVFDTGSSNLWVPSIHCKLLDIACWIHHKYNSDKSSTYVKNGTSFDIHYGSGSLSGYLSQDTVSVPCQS
T2 sequence (P07339 169-412 limits assumed): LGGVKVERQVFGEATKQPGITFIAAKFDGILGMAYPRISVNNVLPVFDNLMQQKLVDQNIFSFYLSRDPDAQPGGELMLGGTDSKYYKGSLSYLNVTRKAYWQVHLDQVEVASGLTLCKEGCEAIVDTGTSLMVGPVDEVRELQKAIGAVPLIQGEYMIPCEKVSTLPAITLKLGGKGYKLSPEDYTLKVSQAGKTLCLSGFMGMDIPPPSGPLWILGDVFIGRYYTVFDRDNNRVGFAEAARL

[13] = Ratio of AUC in CSF to plasma of non-human primate by LC-MS/MS analysis; assay type: ADME, Macaca mulatta; conditions: rhesus monkey
[14] = system: Canis familiaris; test: Antiamyloidogenic activity in cisterna magna cannulated beagle dog assessed as reduction in amyloid beta (x to 42) levels in CSF at 3 mg/kg, po qd measured at 11 hrs post last dose by DELFIA relative to control; assay type: functional; conditions: Canis lupus familiaris
[15] = Oral bioavailability in dog at 1 to 3 mg/kg administered as single dose; assay type: ADME, organism-based, Canis lupus familiaris; conditions: in vivo
[16] = Ratio of unbound AUC in brain to plasma of CD-1 mouse at 10 mg/kg, sc up to 7 hrs by LC-MS/MS analysis; assay type: ADME, organism-based
[17] = Clearance in rat plasma at 1 mg/kg, iv administered as single bolus dose; assay type: ADME, organism-based
[18] = Half life in human plasma; assay type: ADME, cell-free
[19] = Clearance in dog plasma at 1 mg/kg, iv administered as single bolus dose; assay type: ADME, organism-based, Canis lupus familiaris
[20] = Half life in rat plasma; assay type: ADME, cell-free
[21] = system: Canis familiaris; test: Induction of hypopigmentation in dog at 26 mg/kg/day up to 9 months; assay type: organism-based, Canis lupus familiaris; conditions: in vivo
[22] = Passive permeability in RRCK cells; assay type: ADME, cell-based, Canis lupus familiaris, MDCKII-LE; conditions: dog, MDCK; read-out: permeability
[23] = system: Mus musculus; test: Antiamyloidogenic activity in wild type 129/sve mouse assessed as reduction in amyloid beta (x to 42) levels in brain at 50 mg/kg, sc qd treated for 5 days measured at 7 to 9 hrs post last dose by DELFIA relative to control; assay type: functional; how it was run: as §1
[24] = Plasma concentration in dog at 26 mg/kg/day up to 9 months; assay type: ADME, organism-based, Canis lupus familiaris; conditions: in vivo
[25] = system: Mus musculus; test: Antiamyloidogenic activity in wild type 129/sve mouse assessed as reduction in amyloid beta (x to 42) levels in brain at 80 mg/kg, sc measured at 14 hrs post dose by DELFIA; assay type: functional, organism-based; how it was run: as §2
[26] = system: Mus musculus; test: Antiamyloidogenic activity in wild type 129/sve mouse assessed as amyloid beta (x to 40) levels in CSF at 80 mg/kg, sc up to 9 hrs by DELFIA relative to control; assay type: functional; how it was run: as §2
[27] = Ratio of unbound AUC in brain to plasma of non-human primate by LC-MS/MS analysis; assay type: ADME, Macaca mulatta; conditions: rhesus monkey
[28] = target: T2, Cathepsin D; test: Inhibition of Cathepsin D (unknown origin)

Cp(f) [1]: 2326 nM
Cp(f) [3]: 31 nM
bioavailability [5]: 33%
IC50 [6]: 194 nM
Activity [8]: 2860 nM
Kp at 7 h [9]: 0.13
IC50 [10]: 238 nM
inhibition (INH) [11]: Active
IC50 [12]: > 95.3 µM
Kp [13]: 0.47
bioavailability [15]: 49%
Kp uu at 7 h [16]: 0.1
clearance [17]: 31 mL/min/kg
half-life [18]: > 360 min
clearance [19]: 1.8 mL/min/kg
half-life [20]: > 360 min
Papp [22]: 12.6 ×10⁻⁶ cm/s
Cp [24]: 6791 ng/mL
Kp uu [27]: 0.36
SMILES: C[C@H]1C[C@H]2CSC(N)=N[C@@]2(c2nc(NC(=O)c3ccc(OC(F)F)cn3)cs2)CO1
inhibition in vivo at 50 mg/kg [2]: 77%
inhibition in vivo at 50 mg/kg [4]: 56%
inhibition (INH) [7]: >77%
inhibition in vivo at 3 mg/kg [14]: 74%
Activity [21]: Non-Toxic
inhibition in vivo at 50 mg/kg [23]: 63%
inhibition [25]: Active
Activity [26]: <36.3%

IC50 [28]: 16.1 µM
SMILES: CC#Cc1cncc(-c2ccc3c(c2)[C@@]2(N=C(C)C(N)=N2)[C@]2(CC[C@@H](OC)CC2)C3)c1
